Experimental data: ChEMBL document CHEMBL1153910, “Salicylate-urea-based soluble epoxide hydrolase inhibitors with high metabolic and chemical stabilities” (Bioorg Med Chem Lett, 2009)
Values after ≈ are worked out from the molar mass of the structure shown. Active and inactive are the calls of the source. The rule behind the calls is not given here.

Assays:
[1] = Metabolic stability in human liver S9 fraction in absence of NADPH assessed as residual parent compound remaining; type: ADME, subcellular
In short: (§1)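 Compounds were incubated with human liver S9 fraction, with or without NADPH. Residual parent compound is given as a percentage remaining.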

[2] = target: T1, Bifunctional epoxide hydrolase 2 (Homo sapiens, UniProt P34913); experiment: Inhibition of human soluble epoxide hydrolase by fluorescence assay
T1 sequence (P34913 whole entry): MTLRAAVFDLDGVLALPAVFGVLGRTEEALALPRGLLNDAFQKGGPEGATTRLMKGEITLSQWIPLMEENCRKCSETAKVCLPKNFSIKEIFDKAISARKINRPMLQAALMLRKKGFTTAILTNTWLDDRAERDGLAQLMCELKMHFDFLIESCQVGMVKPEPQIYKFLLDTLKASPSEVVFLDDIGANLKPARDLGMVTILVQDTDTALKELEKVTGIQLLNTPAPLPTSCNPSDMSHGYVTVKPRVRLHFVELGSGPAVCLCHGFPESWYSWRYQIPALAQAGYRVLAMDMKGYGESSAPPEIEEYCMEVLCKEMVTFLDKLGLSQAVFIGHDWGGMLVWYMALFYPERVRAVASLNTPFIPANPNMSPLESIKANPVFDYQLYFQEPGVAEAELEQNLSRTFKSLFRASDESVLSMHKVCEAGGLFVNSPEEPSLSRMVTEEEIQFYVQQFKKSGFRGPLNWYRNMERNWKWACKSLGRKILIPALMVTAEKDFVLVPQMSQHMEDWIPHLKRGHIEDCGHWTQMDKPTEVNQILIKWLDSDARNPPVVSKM
In short: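 Recombinant human sEH was used, with inhibition measured by a kinetic fluorescent assay and reported as IC50.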

[3] = Metabolic stability in human liver S9 fraction in presence of NADPH assessed as residual parent compound remaining; type: ADME, subcellular; in short: as §1
[4] = Octanol-water distribution coefficient, log P of the compound; type: physicochemical
In short: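 Partitioning was between buffer-saturated 1-octanol and 0.1 M sodium phosphate buffer, pH 7.4. Compound concentration was measured in each phase, and logP = log10([octanol]/[buffer]).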

[5] = Solubility in 0.1 M sodium phosphate buffer at pH 7.4
[6] = Chemical stability assessed as compound hydrolysis after 15 mins in 40 mM NaOH at 22 degC; type: physicochemical; conditions: 0.25 h
[7] = Chemical stability in 40 mM NaOH at 22 degC; type: physicochemical
[8] = Half life in dog at 0.3 mg/kg, po; type: ADME, organism-based, Canis lupus familiaris; design: dose 0.3 mg/kg, route oral; conditions: in vivo
In short: (§2)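 Dogs were dosed by oral gavage at 0.3 mg/kg in tri-olein-rich oil. Blood concentration–time profiles were followed, and pharmacokinetic parameters were derived from those profiles.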

[9] = Tmax in dog at 0.3 mg/kg, po; type: ADME, organism-based, Canis lupus familiaris; design: dose 0.3 mg/kg, route oral; conditions: in vivo; in short: as §2
[10] = AUC (0 to 24 hrs) in dog at 0.3 mg/kg, po; type: ADME, organism-based, Canis lupus familiaris; design: time < 24 hr, dose 0.3 mg/kg, route oral; conditions: plasma; in short: as §2
[11] = Cmax in dog at 0.3 mg/kg, po; type: ADME, organism-based, Canis lupus familiaris; design: dose 0.3 mg/kg, route oral; conditions: in vivo; in short: as §2
[12] = AUC (0 to infinity) in dog at 0.3 mg/kg, po; type: ADME, organism-based, Canis lupus familiaris; design: time infinity, dose 0.3 mg/kg, route oral; conditions: plasma; in short: as §2
[13] = target: T2, Prostaglandin G/H synthase 2 (Homo sapiens) (UniProt P35354); experiment: Inhibition of COX2 at 10 uM by fluorescence assay
T2 sequence (whole entry): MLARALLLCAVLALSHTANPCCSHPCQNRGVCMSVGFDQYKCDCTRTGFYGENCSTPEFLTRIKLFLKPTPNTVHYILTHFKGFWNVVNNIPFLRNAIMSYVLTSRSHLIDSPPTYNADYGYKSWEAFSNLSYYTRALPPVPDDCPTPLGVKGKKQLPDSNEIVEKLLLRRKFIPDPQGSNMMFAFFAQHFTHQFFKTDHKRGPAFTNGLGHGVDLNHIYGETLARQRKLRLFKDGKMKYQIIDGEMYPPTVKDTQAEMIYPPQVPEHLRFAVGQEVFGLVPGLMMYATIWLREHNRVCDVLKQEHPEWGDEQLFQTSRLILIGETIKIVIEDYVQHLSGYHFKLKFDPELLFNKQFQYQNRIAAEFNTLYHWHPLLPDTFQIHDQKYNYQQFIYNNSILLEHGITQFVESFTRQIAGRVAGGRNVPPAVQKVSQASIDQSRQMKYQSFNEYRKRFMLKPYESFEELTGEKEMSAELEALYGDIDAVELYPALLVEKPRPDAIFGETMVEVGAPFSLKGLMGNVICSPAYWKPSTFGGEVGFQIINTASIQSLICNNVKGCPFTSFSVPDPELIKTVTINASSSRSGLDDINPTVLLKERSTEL

[14] = Chemical stability assessed as compound remaining after 7 hrs in 40 mM NaOH at 22 degC; type: physicochemical; conditions: read-out: Activity
[15] = target: Prostaglandin G/H synthase 1 (Homo sapiens) (UniProt P23219); experiment: Inhibition of COX1 at 10 uM by fluorescence assay
Sequence of Prostaglandin G/H synthase 1 (Homo sapiens) (P23219 whole entry): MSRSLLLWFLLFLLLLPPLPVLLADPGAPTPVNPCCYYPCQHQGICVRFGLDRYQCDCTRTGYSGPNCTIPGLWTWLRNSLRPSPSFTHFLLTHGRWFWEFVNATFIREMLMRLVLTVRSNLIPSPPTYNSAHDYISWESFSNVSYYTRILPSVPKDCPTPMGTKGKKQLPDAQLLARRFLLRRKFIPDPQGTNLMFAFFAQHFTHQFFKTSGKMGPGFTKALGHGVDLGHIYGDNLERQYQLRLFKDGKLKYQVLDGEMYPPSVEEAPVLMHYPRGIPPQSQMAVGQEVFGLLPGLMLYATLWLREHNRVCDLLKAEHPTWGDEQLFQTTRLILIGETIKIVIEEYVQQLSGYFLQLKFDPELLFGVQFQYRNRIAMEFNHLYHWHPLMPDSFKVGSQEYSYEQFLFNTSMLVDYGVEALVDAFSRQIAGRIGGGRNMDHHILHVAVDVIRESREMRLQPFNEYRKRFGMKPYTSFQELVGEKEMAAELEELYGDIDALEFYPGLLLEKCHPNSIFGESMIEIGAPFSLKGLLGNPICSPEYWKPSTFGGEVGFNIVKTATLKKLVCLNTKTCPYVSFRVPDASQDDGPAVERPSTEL

Compound: COC(=O)c1cc(NC(=O)NC23CC4CC(CC(C4)C2)C3)ccc1O
- Stability [1]: 46%
- IC50 [2]: 12 nM
- Stability [3]: 51%

Compound: O=C(O)CCCc1ccc(NC(=O)NC23CC4CC(CC(C4)C2)C3)cc1
- IC50 [2]: 19.9 nM

Compound: O=C(Nc1cccc(OC(=O)c2ccccc2)c1)NC12CC3CC(CC(C3)C1)C2
- IC50 [2]: 5.1 nM

Compound: CC(=O)Oc1cccc(NC(=O)NC23CC4CC(CC(C4)C2)C3)c1
- IC50 [2]: 5.8 nM

Compound: O=C(Nc1cccc(O)c1)NC12CC3CC(CC(C3)C1)C2
- IC50 [2]: 28 nM

Compound: O=C(Nc1ccc(C(=O)O)c(O)c1)NC12CC3CC(CC(C3)C1)C2
- logP ([4]; read-out: logP): 1.6
- solubility [5]: 199000 µg/mL (≈ 602000 µM)
- IC50 [2]: 71 nM

Compound: CN1CCN(C(=O)c2cccc(NC(=O)NC34CC5CC(CC(C5)C3)C4)c2)CC1
- IC50 [2]: 35 nM

Compound: O=C(Nc1ccc(OC(=O)c2ccccc2)cc1)NC12CC3CC(CC(C3)C1)C2
- Stability [1]: 32%
- IC50 [2]: 11 nM
- Stability [3]: 31%
- Stability [6]: Unstable

Compound: COC(=O)c1cccc(NC(=O)NC23CC4CC(CC(C4)C2)C3)c1
- IC50 [2]: 14 nM

Compound: O=C(Nc1cccc(C(=O)O)c1)NC12CC3CC(CC(C3)C1)C2
- IC50 [2]: 365 nM

Compound: COc1cccc(NC(=O)NC23CC4CC(CC(C4)C2)C3)c1
- IC50 [2]: 4.7 nM

Compound: O=C(Nc1cccc(C(=O)N2CCOCC2)c1)NC12CC3CC(CC(C3)C1)C2
- IC50 [2]: 25 nM

Compound: O=C(Nc1ccc(O)cc1)NC12CC3CC(CC(C3)C1)C2
- IC50 [2]: 24 nM

Compound: O=C(O)Cc1ccc(NC(=O)NC23CC4CC(CC(C4)C2)C3)cc1
- IC50 [2]: 392 nM

Compound: COc1ccccc1NC(=O)NC12CC3CC(CC(C3)C1)C2
- IC50 [2]: 8540 nM

Compound: O=C(Nc1ccc(C(=O)O)cc1)NC12CC3CC(CC(C3)C1)C2
- IC50 [2]: 1410 nM

Compound: COc1ccc(NC(=O)NC23CC4CC(CC(C4)C2)C3)cc1
- IC50 [2]: 14 nM

Compound: COC(=O)CCc1ccc(NC(=O)NC23CC4CC(CC(C4)C2)C3)cc1
- IC50 [2]: 2.2 nM

Compound: COC(=O)c1ccc(NC(=O)NC23CC4CC(CC(C4)C2)C3)cc1
- logP [4]: > 3.9
- Stability [1]: 97%
- half-life [7]: 2 h
- solubility [5]: 400 µg/mL (≈ 1220 µM)
- IC50 [2]: 4.1 nM
- Stability [3]: 95%

Compound: O=C(O)CCc1ccc(NC(=O)NC23CC4CC(CC(C4)C2)C3)cc1
- IC50 [2]: 126 nM

Compound: O=C(O)CCCCCCCCCCCNC(=O)NC12CC3CC(CC(C3)C1)C2
- half-life [8]: 2.9 h
- Tmax [9]: 0.5 h
- AUC(0-t) at 24 h [10]: 0.0522 µM·h
- Cmax [11]: 18 nM
- AUC(0-inf) [12]: 0.0524 µM·h

Compound: COC(=O)c1ccc(NC(=O)NC23CC4CC(CC(C4)C2)C3)cc1O
- logP [4]: > 4.1
- half-life [8]: 7.9 h
- Stability [1]: 93%
- Activity [13]: inactive
- remaining at 7 h [14]: 80%
- Tmax [9]: 1 h
- AUC(0-t) at 24 h [10]: 0.189 µM·h
- solubility [5]: 200 µg/mL (≈ 581 µM)
- Activity [15]: inactive
- IC50 [2]: 2.8 nM
- Stability [3]: 89%
- Cmax [11]: 45 nM
- AUC(0-inf) [12]: 0.209 µM·h

Compound: CC(=O)Oc1ccc(NC(=O)NC23CC4CC(CC(C4)C2)C3)cc1
- Stability [1]: < 0.1%
- IC50 [2]: 3.9 nM
- Stability [3]: < 0.1%
- Stability [6]: Unstable

Compound: COC(=O)CCCc1ccc(NC(=O)NC23CC4CC(CC(C4)C2)C3)cc1
- IC50 [2]: 3.1 nM

Compound: COC(=O)Cc1ccc(NC(=O)NC23CC4CC(CC(C4)C2)C3)cc1
- IC50 [2]: 4 nM

Compound: O=C(Nc1ccccc1)NC12CC3CC(CC(C3)C1)C2
- IC50 [2]: 17 nM

Compound: CCOCCOCCOc1cccc(NC(=O)NC23CC4CC(CC(C4)C2)C3)c1
- Stability [3]: 56%

Compound: O=C(Nc1cccc(C(=O)N2CCC(N3CCOCC3)CC2)c1)NC12CC3CC(CC(C3)C1)C2
- IC50 [2]: 29 nM

Compound: O=C(Nc1ccc(O)c(C(=O)O)c1)NC12CC3CC(CC(C3)C1)C2
- IC50 [2]: 116 nM

Compound: O=C(Nc1ccccc1O)NC12CC3CC(CC(C3)C1)C2
- IC50 [2]: 139 nM
